Entries after “also recorded” stand apart in the source; their conditions may differ.
Key:
[1] = test system: acetyl-α-tubulin; assay: Western blot on MCF-7 cells, acetylation status of α-tubulin; format: cell-based; settings: 24 h; for acetyl-α-tubulin accumulation: 50 μM, comparison of SIRT inhibitors (Fig. 3)
Outline: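 MCF-7 cells exposed 24 h to test compound at increasing concentrations […]. Acetylation of α-tubulin (SIRT2 biomarker) and of histone H3-K9 (SIRT1 biomarker) monitored in parallel.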

[2] = test system: p53 acetylation at lysine 382; assay: Western blot on MCF-7 cells, p53 acetylation at lysine 382; format: cell-based; settings: 24 h, 50 μM (Fig. 3)
[3] = test system: MCF-7 breast carcinoma cell line; format: cell-based; settings: MCF-7 cells, 50 μM, 24 h
[4] = biological target: T1, SIRT2 (Homo sapiens, UniProt Q8IXJ6); assay: in vitro enzymatic fluorimetric assay, SIRT2 inhibitory activity; format: biochemical; settings: for selectivity for SIRT2 over SIRT1: in vitro
T1 sequence (Q8IXJ6 1-389): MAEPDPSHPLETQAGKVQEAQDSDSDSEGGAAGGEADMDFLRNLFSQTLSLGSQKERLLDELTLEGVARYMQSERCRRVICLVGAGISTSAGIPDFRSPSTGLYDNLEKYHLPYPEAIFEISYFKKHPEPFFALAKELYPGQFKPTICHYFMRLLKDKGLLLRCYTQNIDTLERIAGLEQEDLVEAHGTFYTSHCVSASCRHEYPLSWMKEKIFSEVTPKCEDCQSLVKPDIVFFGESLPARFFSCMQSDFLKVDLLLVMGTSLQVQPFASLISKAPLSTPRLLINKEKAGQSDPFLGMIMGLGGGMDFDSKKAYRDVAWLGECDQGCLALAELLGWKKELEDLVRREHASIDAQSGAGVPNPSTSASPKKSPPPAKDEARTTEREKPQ

[5] = test system: H3-K9 acetylation; assay: Western blot on MCF-7 cells, acetylation status of H3-K9; format: cell-based; settings: 24 h, concentrations up to 50 μM
[6] = test system: pRb phosphorylation at Ser807/Ser811; assay: Western blot on MCF-7 cells, pRb phosphorylation; format: cell-based; settings: 24 h, 50 μM
[7] = test system: MCF-7 cells; assay: proliferative analysis / cell viability assay on MCF-7 cells; format: cell-based; settings: 30 μM, 0-72 h

SMILES | acetyl-α-tubulin accumulation [1] | p53 acetylation at lysine 382 [2] | cell cycle phase in which cells accumulate [3] | other results
O=C(Nc1cccc(Br)c1)c1cccc(S(=O)(=O)N2CCCCCC2)c1 [AK-7] | no significant effect | moderately induce p53 acetylation at lysine 382 | increase in cells primarily in G2/M phase | 
NC(=O)c1ccc2c(c1)CCc1cc([N+](=O)[O-])ccc1N2 [Compound 8] | substantial accumulation of acetyl-α-tubulin |  | high number of cells to accumulate at G2/M phase | selectivity for SIRT2 over SIRT1 [4]: more than 30 fold; acetylation of α-tubulin ([1]; concentrations up to 50 μM): induce hyperacetylation of α-tubulin; acetylation levels of H3-K9 [5]: without increasing the acetylation levels of H3-K9; pRb phosphorylation at Ser807/Ser811 [6]: impede pRb phosphorylation at Ser807/Ser811; antiproliferative effect [7]: antiproliferative activity; also recorded: abolished cell proliferation completely
CC(C)(C)NS(=O)(=O)c1ccc2c(c1)Nc1ccccc1CC2 [Compound 20] |  |  |  | selectivity for SIRT2 over SIRT1 [4]: more than 30 fold
CN1c2ccc(C(N)=O)cc2CCc2cc([N+](=O)[O-])ccc21 [Compound 29] |  |  |  | loss of SIRT2 potency relative to compound 8 ([4]; N-methyl derivative vs 8): 4 fold
NC(=O)C1CCCc2c1[nH]c1ccc(Cl)cc21 (stereo not drawn) [EX-527] |  |  | accumulate predominantly in G1 | reduction of cell proliferation relative to DMSO vehicle control [7]: approximately 50%
CC(C(=O)Nc1cccc(/N=C/c2c(O)ccc3ccccc23)c1)c1ccccc1 (stereo not drawn) [Salermide] | slight increase in acetyl-α-tubulin | moderately induce p53 acetylation at lysine 382 | increase in cells primarily in G2/M phase | antiproliferative effect [7]: abolished cell proliferation completely
CC(NC(=O)c1ccccc1/N=C/c1c(O)ccc2ccccc12)c1ccccc1 (stereo not drawn) [Sirtinol] | no significant effect | moderately induce p53 acetylation at lysine 382 | accumulate predominantly in G1 | 

Source: publication PMC3856871 (MedChemComm, 2012)
